Screening results (PubChem BioAssay)
Rows were chosen to be rich in hits. Some 4.1% of all compounds tested hit in one or more screens of this group.
KCNQ1 act: potentiators or activators of KCNQ1 channel, primary screen, cell-based, thallium flux, high-throughput; Potassium voltage-gated channel subfamily KQT member 1 (Homo sapiens), P51787; CHO-K1 KCNQ1, thallium flux FluxOR fluorescence; active compounds read high; B-score at 10 µM; hit rate 0.35% among 310,000;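 active = fluorescence ratio B-score, a plate-corrected score, at least three library SD, with initial intensity B-score within 5 SD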
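Material: CHO-K1 cells stably expressing KCNQ1. Medium: assay buffer for compound exposure, DMSO matched across wells. Reagent: K+/Tl+ depolarizing stimulus. Compound dosing: single-concentration screen. Times: 37 °C overnight plating, 90-min dark dye load, 20-min compound pretreatment. Technique: FluxOR Tl+ flux fluorescence.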
Cl transport mod: KCC2 cotransporter modulators, thallium flux, primary screen, cell-based, HEK293 KCC2, FluoZin-2 fluorescence, MLSMR. Solute carrier family 12 member 5 (Homo sapiens), Q9H2X9. KCC2 cells, thallium flux FluoZin-2 fluorescence. B-score of Tl+ flux slope (higher = more flux/activation; lower = inhibition) at 10 µM. hit rate 2.2% among 190,000;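 active = thallium flux slope and its plate-corrected score both differing from the plate sample mean at a set confidence after two filtering rounds, in either direction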;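 note: slope of fluorescence scaled to starting intensity during 10 to 20 s after thallium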
hERG rescue: hERG rescue from dofetilide block, primary screen, cell-based, CHO-hERG, FluxOR thallium flux, dofetilide IC70; hit rate 0.51% among 310,000; dofetilide IC70 present; activation (rescue from dofetilide block), less the hit threshold, % at 10 µM; AID 1511, 2009; Voltage-gated inwardly rectifying potassium channel KCNH2 (Homo sapiens), Q12809;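 active = activation above the mean of controls blocked by dofetilide plus 5 SD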;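 note: thallium influx through hERG after potassium depolarization seen as dye fluorescence rise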
KCNK9 inh: KCNK9 potassium channel inhibitors, primary screen, HEK293 cells, thallium flux. Potassium channel subfamily K member 9 (Homo sapiens), Q9NPC2. FluxOR thallium flux fluorescence; active compounds read low. B-score at 10 µM. hit rate 1.2% among 310,000. AID 488922, 2010;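 active = ratio B-score over 3 SD below the library mean, with starting fluorescence within 5 SD of its mean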;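 note: negative B-score means less thallium flux so channel inhibition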
KCNQ1 inh: inhibitors of human KCNQ1 channel, primary screen, cell-based, thallium flux, high-throughput; Potassium voltage-gated channel subfamily KQT member 1 (Homo sapiens), P51787; CHO-K1 KCNQ1, FluxOR thallium flux fluorescence; active compounds read high; B-score at 10 µM; hit rate 1.3% among 310,000;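 active = compounds whose thallium flux B-score, printed positive for inhibition, exceeds three library SD while starting fluorescence stays within three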;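 note: channel opened by potassium depolarization with thallium stimulus after 20 min compound exposure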
KCNK3 block: human KCNK3 channel inhibitors, primary screen, CHO cells, FluxOR thallium flux, B-score; AID 602410, 2012; Potassium channel subfamily K member 3 (Homo sapiens), O14649; hit rate 0.84% among 340,000; B-score at 10 µM; FluxOR fluorescence; active compounds read low;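 active = B-score under library mean minus 4 SD, starting fluorescence ratio at most library mean plus 5 SD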;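 note: more negative B-score means stronger inhibition of thallium flux through KCNK3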
An asterisk follows results filed as active; i = inactive; / = no result given.

SMILES	KCNQ1 act	Cl transport mod	hERG rescue	KCNK9 inh	KCNQ1 inh	KCNK3 block
CC(=O)n1c(-c2ccccc2)c(-c2ccccc2)n(C)c1=O	i	/	-9	i	i	i
COC(=O)c1ccc(NC(=S)NN2CCCCC2c2cccnc2)cc1 (stereo not given)	i	-0.9	-7	i	i	i
C=CCN1C(=O)c2ccc(C(=O)N3CCC(C(N)=O)CC3)cc2C1=O	i	/	-5	i	i	i
Cc1cc(/C=C2\C(=N)N3C(SCc4ccccc4)=NSC3=NC2=O)c(C)n1Cc1ccccc1	i	1.9	-5	i	i	i
CCCC[C@@H]1CNC(=O)C(=O)N1CCc1cccc2ccccc12	i	/	-4	i	i	/
Cc1nc(SCC(=O)Nc2ccccc2Cl)c2c(C)c(C)sc2n1	/	/	/	/	/	i
CCOC(=O)c1cnn(-c2sc(C(=O)OCC)c(C)c2C(=O)OCC)c1N	i	43*	-13	i	i	i
CNC(=S)N1CCc2cc(OC)c(OC)cc2C1	i	0.61	-2	i	i	i
Fc1ccc2nc(Nc3nc4c(F)cc(F)cc4s3)sc2c1	i	17*	5.0*	i	i	i
CCCCNC(=S)N/N=C1\C(=O)c2cccc3cccc1c23	i	5*	-3	i	i	i
Nc1nc(-c2ccccn2)nc(N)c1Cc1ccc(Cl)cc1Cl	9*	0.16	-12	i	i	i
CCCSC1=C(C#N)C(c2cccs2)C(C(=O)Nc2ccccc2)=C(C)N1 (stereo not given)	i	-2.2	-14	i	12*	i
Cc1nn(-c2ccccc2)c(N2CCCC2)c1/C=N/NC(=O)c1cccc(S(=O)(=O)Nc2ccc(Cl)cc2)c1	i	0.12	-2	i	7*	i
CC(/C=N/n1c(COc2ccccc2)n[nH]c1=S)=C\c1ccccc1	i	7.8*	-5	i	i	i
S=c1nc(Cc2ccccc2)[nH]c2ccccc12	48*	/	44*	i	i	i
CCOCCCNC(=O)c1cn(CC)c2ccc(S(=O)(=O)N(C)C3CCCCC3)cc2c1=O	i	/	-16	i	7*	i
COc1ccc(NC(=O)c2cn(CCC#N)nc2-c2cccs2)cc1	i	-0.062	-12	i	i	i
COc1ccc(C(=O)C[n+]2cc(-c3ccc(OC)cc3)n3c2CCCC3)cc1	i	0.17	-5	i	i	i
N#CC1(NC(=O)COc2ccccc2[N+](=O)[O-])CCCCC1	i	/	-7	i	i	i
O=C(CN(C(=O)CCC(=O)Nc1ccccn1)c1ccccc1F)NCc1ccc2c(c1)OCO2	i	/	-11	i	i	i
OC(CNCC(c1ccc(Cl)cc1Cl)c1c[nH]c2ccccc12)c1ccccc1 (stereo not given)	i	1.7	40*	i	i	i
Cc1ccc([N+](=O)[O-])cc1N=Nc1c(-c2ccc([N+](=O)[O-])cc2)[nH]n(C(N)=S)c1=O	i	-2.1	-25	i	7*	i
NC(=O)c1cc[n+](Cc2ccc([N+](=O)[O-])cc2)cc1	i	/	-12	i	i	i
COC(C(=O)N/N=C(\C)c1ccc(C)cc1)c1ccccc1 (stereo not given)	i	/	-5	i	i	i
CC1CCN(c2ccc3nnc(CCC(=O)N4CCCCC4)n3n2)CC1	i	/	-2	i	i	i
COc1ccccc1NC(=O)N(Cc1cc2cc(OC)c(OC)cc2[nH]c1=O)CC1CCCO1 (stereo not given)	i	-3.3*	-12	i	i	i
